# Experimental data: ChEMBL document CHEMBL2434889, “New orally effective 3-(2-nitro)phenylpropanamide analgesic derivatives: synthesis and antinociceptive evaluation” (Eur J Med Chem, 2013)
# The source made the active and inactive calls.
# How the values were obtained:
# [1] = test system: Mus musculus; experiment: Toxicity in mouse at 3 mg/kg, ip; type: organism-based; set-up: dose 3 mg/kg, route intraperitoneal; conditions: in vivo
# [2] = test system: Mus musculus; experiment: Antinociceptive activity in mouse assessed as inhibition of acetic acid-induced writhing response at 3 mg/kg, ip after 10 mins measured for 10 mins; type: functional; conditions: route intraperitoneal
# Summary of the method: (§1)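 Mice (20–24 g) dosed intraperitoneally, then given 0.5% aqueous acetic acid i.p. at 10 ml/kg. Stretches (back arching, pelvic rotation, hind-limb extension) were counted in an observation beaker for 10 min, starting 10 min after the acid. % inhibition is versus the control group. n = 50 mice for control and reference groups, 10 per other treatment. ANOVA with Fisher PLSD.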
# [3] = test system: Mus musculus; experiment: Antinociceptive activity in mouse assessed as inhibition of acetic acid-induced writhing response at 100 umol/kg, ip after 10 mins measured for 10 mins; type: functional; summary of the method: as §1
# [4] = test system: Mus musculus; experiment: Antinociceptive activity in mouse assessed as increase of forepaw licking latency at 100 umol/kg, ip measured after 15 to 60 mins by hot plate test; type: functional, organism-based
# Summary of the method: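 Hot-plate test at 55 °C with groups of 10 mice. Latency to forepaw licking was timed by stopwatch. Baseline was read twice before injection, and only mice reacting within 4–12 s were used. Readings were taken at 15, 30, 45 and 60 min after ip dosing, with a 30 s cutoff. Vehicle was physiological serum; morphine 5 mg/kg served as reference. Data are mean ± SEM, one-way ANOVA with Fisher PLSD.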
# [5] = test system: Mus musculus; experiment: Toxicity in mouse assessed as effect on locomotion at 33 to 100 umol/kg, ip measured after 25 to 35 mins; type: organism-based; conditions: in vivo
# Summary of the method: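 Mice were injected ip with drug or saline and returned at once to photocell-beam cages for 1 h. Horizontal locomotion was scored as cage crossings and analysed over 25–35 min post-treatment, the same window as the writhing counts. Methylphenidate 10 mg/kg and haloperidol 0.5 mg/kg served as stimulant and depressant references. Statistics by Fisher PLSD.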
# [6] = test system: Mus musculus; experiment: Antinociceptive activity in mouse assessed as inhibition of acetic acid-induced writhing response at 10 umol/kg, po after 10 mins measured for 10 mins; type: functional
# Summary of the method: (§2)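 Oral dosing, with 8 mice per treatment group. Writhing was induced by 0.5% aqueous acetic acid i.p. (10 ml/kg). Stretches were tallied over 10 min, beginning 10 min after the acid. % inhibition of constrictions is relative to the control group. Statistics by ANOVA and Fisher PLSD.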
# [7] = test system: Mus musculus; experiment: Antinociceptive activity in mouse assessed as inhibition of acetic acid-induced writhing response at 100 umol/kg, po after 10 mins measured for 10 mins; type: functional; summary of the method: as §2
# [8] = test system: Mus musculus; experiment: Antinociceptive activity in mouse assessed as inhibition of acetic acid-induced writhing response at 33.3 umol/kg, po after 10 mins measured for 10 mins; type: functional; summary of the method: as §2
# [9] = test system: Mus musculus; experiment: Antinociceptive activity in mouse assessed as inhibition of acetic acid-induced writhing response at 15 mg/kg, ip after 10 mins measured for 10 mins; type: functional; conditions: route intraperitoneal; summary of the method: as §1
structure (smiles),measurement,setting,value
O=C(CCc1cc2c(cc1[N+](=O)[O-])OCO2)N1CCN(c2ccccc2)CC1,Activity,[1],Non-toxic
same,inhibition in vivo at 3 mg/kg,[2],21.5%
COc1ccc(CCC(=O)N2CCCCC2)cc1OC,Activity,[1],Non-toxic
same,inhibition in vivo at 3 mg/kg,[2],< 0%
COc1ccccc1N1CCN(C(=O)CCc2cc3c(cc2[N+](=O)[O-])OCO3)CC1,Activity,[1],Non-toxic
same,inhibition in vivo at 3 mg/kg,[2],4.8%
O=C(CCc1ccc2c(c1)OCO2)N1CCCCC1,Activity,[1],Non-toxic
same,inhibition in vivo at 3 mg/kg,[2],53%
CCOC(=O)CCc1cc2c(cc1[N+](=O)[O-])OCO2,Activity,[1],Non-toxic
same,inhibition in vivo at 3 mg/kg,[2],40.5%
NC(=O)CCc1cc2c(cc1[N+](=O)[O-])OCO2,Activity,[1],Non-toxic
same,inhibition in vivo at 3 mg/kg,[2],14.8%
O=C(CCc1cc2c(cc1[N+](=O)[O-])OCO2)N1CCCCC1,Activity,[1],Non-toxic
same,inhibition in vivo at 3 mg/kg,[2],25.2%
same,inhibition in vivo at 100 µmol/kg,[3],44.8%
CCCCCCNC(=O)CCc1cc2c(cc1[N+](=O)[O-])OCO2,Activity,[1],Non-toxic
same,inhibition in vivo at 3 mg/kg,[2],38.6%
same,inhibition in vivo at 100 µmol/kg,[3],26%
COc1ccc(N2CCN(C(=O)CCc3cc4c(cc3[N+](=O)[O-])OCO4)CC2)cc1,Activity,[4],inactive
same,Activity,[1],Non-toxic
same,inhibition in vivo at 3 mg/kg,[2],37.2%
same,Activity,[5],Non-toxic
same,inhibition in vivo at 10 µmol/kg,[6],28.6%
same,inhibition in vivo at 100 µmol/kg,[7],40%
same,inhibition in vivo at 33.3 µmol/kg,[8],35.7%
same,inhibition in vivo at 100 µmol/kg,[3],50%
COc1cc(CCC(=O)N2CCOCC2)c([N+](=O)[O-])cc1OC,Activity,[1],Non-toxic
same,inhibition in vivo at 3 mg/kg,[2],15.3%
COc1cc(CCC(=O)N2CCCCC2)c([N+](=O)[O-])cc1OC,Activity,[1],Non-toxic
same,inhibition in vivo at 3 mg/kg,[2],33%
same,inhibition in vivo at 100 µmol/kg,[3],39.1%
O=C(CCc1cc2c(cc1[N+](=O)[O-])OCO2)Nc1ccccn1,Activity,[1],Non-toxic
same,inhibition in vivo at 3 mg/kg,[2],10%
COc1ccc(N2CCN(C(=O)CCc3cc4c(cc3N)OCO4)CC2)cc1,Activity,[1],Non-toxic
same,inhibition in vivo at 3 mg/kg,[2],21.5%
CC(=O)Oc1ccccc1C(=O)O [ASPIRIN],inhibition in vivo at 100 µmol/kg,[7],31.2%
same,inhibition in vivo at 15 mg/kg,[9],62.3%
same,inhibition in vivo at 100 µmol/kg,[3],59%
O=C(CCc1cc2c(cc1[N+](=O)[O-])OCO2)N1CCN(c2ccc(Cl)c(Cl)c2)CC1,Activity,[1],Non-toxic
same,inhibition in vivo at 3 mg/kg,[2],22%
CC1CCCCN1C(=O)CCc1ccc2c(c1)OCO2 (configuration not stated),Activity,[1],Non-toxic
same,inhibition in vivo at 3 mg/kg,[2],20.1%
O=C(CCc1cc2c(cc1[N+](=O)[O-])OCO2)Nc1ccccc1,Activity,[1],Non-toxic
same,inhibition in vivo at 3 mg/kg,[2],12.9%
COc1ccc(N2CCN(C(=O)CCc3ccc4c(c3)OCO4)CC2)cc1,Activity,[1],Non-toxic
same,inhibition in vivo at 3 mg/kg,[2],2.4%
O=C(CCc1cc2c(cc1[N+](=O)[O-])OCO2)N1CCOCC1,Activity,[1],Non-toxic
same,inhibition in vivo at 3 mg/kg,[2],31.4%
O=C(CCc1cc2c(cc1[N+](=O)[O-])OCO2)N1CCN(CCO)CC1,Activity,[1],Non-toxic
same,inhibition in vivo at 3 mg/kg,[2],32.9%
O=C(CCc1cc2c(cc1[N+](=O)[O-])OCO2)N1CCN(c2ccc(F)cc2)CC1,Activity,[1],Non-toxic
same,inhibition in vivo at 3 mg/kg,[2],14.3%
